Reference: ChEMBL document CHEMBL1148329, “Synthesis and structure-activity studies on N-[5-(1H-imidazol-4-yl)-5,6,7,8-tetrahydro-1-naphthalenyl]methanesulfonamide, an imidazole-containing alpha(1A)-adrenoceptor agonist” (J Med Chem, 2004)

How the values were obtained:
[1] = target: Alpha adrenergic receptor 1A and 1B (Rattus norvegicus) (UniProt P15823+P43140); assay: Selectivity is ratio of pKi (binding affinity) of alpha-1B receptor to that of alpha-1A receptor.; assay type: protein assay
[2] = target: T1, Alpha-1D adrenergic receptor (Rattus norvegicus, UniProt P23944); assay: In vitro binding affinity towards alpha-1D adrenergic receptor of rat clone in radioligand binding assay
T1 sequence (P23944 whole entry): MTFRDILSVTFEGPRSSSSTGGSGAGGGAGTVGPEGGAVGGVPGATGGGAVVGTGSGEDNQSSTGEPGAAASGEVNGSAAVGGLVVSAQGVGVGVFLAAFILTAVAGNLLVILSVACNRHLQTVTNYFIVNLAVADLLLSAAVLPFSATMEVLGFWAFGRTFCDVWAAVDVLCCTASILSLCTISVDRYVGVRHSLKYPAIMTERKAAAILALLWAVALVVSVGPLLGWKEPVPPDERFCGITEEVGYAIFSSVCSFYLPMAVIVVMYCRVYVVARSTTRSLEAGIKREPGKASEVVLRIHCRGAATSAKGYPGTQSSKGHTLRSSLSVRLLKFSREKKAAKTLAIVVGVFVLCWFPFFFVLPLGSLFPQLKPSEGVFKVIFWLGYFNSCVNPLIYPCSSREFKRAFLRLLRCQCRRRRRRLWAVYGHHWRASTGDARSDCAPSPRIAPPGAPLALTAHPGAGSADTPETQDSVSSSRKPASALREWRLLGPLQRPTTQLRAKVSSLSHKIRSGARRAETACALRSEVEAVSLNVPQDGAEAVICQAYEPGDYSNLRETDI
How it was run: (§1)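 Radioligand binding at α1 subtypes: α1A from rat submaxillary gland, α1B hamster clone, α1D rat clone. Run essentially per an earlier method.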

[3] = target: Alpha adrenergic receptor 1A and 1D (Rattus norvegicus) (UniProt P23944+P43140); assay: Selectivity is ratio of pKi (binding affinity) of Alpha-1D to that of alpha1A; assay type: protein assay
[4] = target: T2, Alpha-1B adrenergic receptor (Mesocricetus auratus, UniProt P18841); assay: In vitro binding affinity towards alpha-1B adrenergic receptor of hamster clone in radioligand binding assay; assay type: single protein; how it was run: as §1
T2 sequence (P18841 whole entry): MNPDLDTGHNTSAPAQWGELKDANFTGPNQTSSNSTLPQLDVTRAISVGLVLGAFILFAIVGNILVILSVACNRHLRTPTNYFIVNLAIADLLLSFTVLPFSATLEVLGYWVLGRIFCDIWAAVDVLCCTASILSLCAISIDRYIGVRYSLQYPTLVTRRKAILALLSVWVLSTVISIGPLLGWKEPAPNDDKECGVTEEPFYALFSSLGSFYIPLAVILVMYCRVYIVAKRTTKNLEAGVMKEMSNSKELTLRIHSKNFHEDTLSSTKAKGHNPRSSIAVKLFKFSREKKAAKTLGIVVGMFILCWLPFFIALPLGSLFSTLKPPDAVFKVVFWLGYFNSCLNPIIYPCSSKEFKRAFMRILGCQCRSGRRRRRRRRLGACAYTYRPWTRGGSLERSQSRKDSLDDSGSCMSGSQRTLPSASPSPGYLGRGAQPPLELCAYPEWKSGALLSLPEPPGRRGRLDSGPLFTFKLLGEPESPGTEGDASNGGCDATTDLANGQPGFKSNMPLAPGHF

[5] = target: T3, Alpha-1A adrenergic receptor (Oryctolagus cuniculus) (UniProt O02824); assay: Efficacy relative to phenylephrine (PE) to constrict tissue containing the alpha-1A adrenergic receptor in rabbit urethra; assay type: functional, tissue-based
T3 sequence (whole entry): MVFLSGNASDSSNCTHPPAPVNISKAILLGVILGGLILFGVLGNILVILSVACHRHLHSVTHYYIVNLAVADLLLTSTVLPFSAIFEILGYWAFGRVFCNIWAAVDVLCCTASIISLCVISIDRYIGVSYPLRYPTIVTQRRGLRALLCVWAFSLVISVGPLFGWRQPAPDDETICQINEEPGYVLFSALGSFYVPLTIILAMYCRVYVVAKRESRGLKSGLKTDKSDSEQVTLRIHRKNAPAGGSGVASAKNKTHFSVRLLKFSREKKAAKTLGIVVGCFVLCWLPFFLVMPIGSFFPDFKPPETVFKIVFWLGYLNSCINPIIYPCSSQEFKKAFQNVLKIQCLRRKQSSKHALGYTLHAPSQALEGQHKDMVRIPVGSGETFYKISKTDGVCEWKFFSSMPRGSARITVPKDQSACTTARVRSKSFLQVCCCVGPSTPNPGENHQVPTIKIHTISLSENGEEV
How it was run: (§2)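 α1-agonist dose–response curves in isolated tissue: rabbit urethra (α1A), rat spleen (α1B), rat aorta (α1D). Agonist potency and efficacy read from the concentration–response curves.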

[6] = target: T3, Alpha-1A adrenergic receptor (Oryctolagus cuniculus); assay: Functional agonism of the compounds to constrict tissue containing the alpha-1A adrenergic receptor in rabbit urethra; assay type: tissue-based; how it was run: as §2
[7] = target: T4, Alpha-1A adrenergic receptor (Rattus norvegicus, UniProt P43140); assay: In vitro binding affinity towards alpha-1A adrenergic receptor of rat submaxillary gland in radioligand binding assay; how it was run: as §1
T4 sequence (P43140 whole entry): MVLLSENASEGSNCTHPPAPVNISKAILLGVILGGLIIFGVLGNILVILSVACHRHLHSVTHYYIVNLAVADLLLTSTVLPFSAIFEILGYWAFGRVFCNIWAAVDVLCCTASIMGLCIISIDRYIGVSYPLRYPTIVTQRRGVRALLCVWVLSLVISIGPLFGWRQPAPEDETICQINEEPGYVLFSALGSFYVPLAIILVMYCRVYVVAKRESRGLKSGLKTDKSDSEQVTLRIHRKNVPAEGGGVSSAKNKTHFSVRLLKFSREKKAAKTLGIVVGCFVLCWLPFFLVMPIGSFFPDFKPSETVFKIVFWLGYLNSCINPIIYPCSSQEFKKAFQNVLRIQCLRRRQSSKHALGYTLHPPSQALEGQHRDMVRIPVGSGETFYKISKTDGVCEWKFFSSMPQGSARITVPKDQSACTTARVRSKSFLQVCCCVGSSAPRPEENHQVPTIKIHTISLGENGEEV

Canis familiaris [8] = species on record: Canis familiaris; assay: Ratio of MAP ED delta20 to that of IUP ED delta5
Canis familiaris [9] = assay: Uroselectivity was determined by measuring effective dose required for 20 mmHg increase of mean arterial pressure (MAP) in vivo in dog; assay type: functional, Canis lupus familiaris, Artery
How it was run: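 Dog model recording intraurethral pressure (IUP) and mean arterial pressure (MAP) simultaneously. Increasing iv doses given, maximal effect of each dose taken. Doses giving a 5 mmHg rise in IUP (ED Δ5) or 20 mmHg rise in MAP (ED Δ20) were calculated, in nmol/kg ± SEM, n ≥ 4 (2 or 3 where footnoted).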

[10] = target: T5, Alpha-2A adrenergic receptor (Rattus norvegicus) (UniProt P22909); assay: Efficacy relative to clonidine to constrict tissue containing the alpha-2A adrenergic receptor in rat prostatic vas deferens
T5 sequence (whole entry): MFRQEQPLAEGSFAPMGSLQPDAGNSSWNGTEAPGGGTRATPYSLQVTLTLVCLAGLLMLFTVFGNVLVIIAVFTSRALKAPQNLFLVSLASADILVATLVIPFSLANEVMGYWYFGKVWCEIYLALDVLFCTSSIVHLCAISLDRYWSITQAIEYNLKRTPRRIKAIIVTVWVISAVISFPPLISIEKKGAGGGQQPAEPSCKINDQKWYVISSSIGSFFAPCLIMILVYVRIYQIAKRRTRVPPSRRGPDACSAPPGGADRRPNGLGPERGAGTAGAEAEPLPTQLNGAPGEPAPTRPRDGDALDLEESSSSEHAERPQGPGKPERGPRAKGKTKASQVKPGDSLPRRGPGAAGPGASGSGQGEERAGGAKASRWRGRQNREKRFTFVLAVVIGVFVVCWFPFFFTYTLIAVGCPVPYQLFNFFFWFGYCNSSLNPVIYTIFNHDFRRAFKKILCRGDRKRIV

Sequence of Alpha adrenergic receptor 1A and 1B (Rattus norvegicus) (P15823 whole entry, looked up, one chain of several): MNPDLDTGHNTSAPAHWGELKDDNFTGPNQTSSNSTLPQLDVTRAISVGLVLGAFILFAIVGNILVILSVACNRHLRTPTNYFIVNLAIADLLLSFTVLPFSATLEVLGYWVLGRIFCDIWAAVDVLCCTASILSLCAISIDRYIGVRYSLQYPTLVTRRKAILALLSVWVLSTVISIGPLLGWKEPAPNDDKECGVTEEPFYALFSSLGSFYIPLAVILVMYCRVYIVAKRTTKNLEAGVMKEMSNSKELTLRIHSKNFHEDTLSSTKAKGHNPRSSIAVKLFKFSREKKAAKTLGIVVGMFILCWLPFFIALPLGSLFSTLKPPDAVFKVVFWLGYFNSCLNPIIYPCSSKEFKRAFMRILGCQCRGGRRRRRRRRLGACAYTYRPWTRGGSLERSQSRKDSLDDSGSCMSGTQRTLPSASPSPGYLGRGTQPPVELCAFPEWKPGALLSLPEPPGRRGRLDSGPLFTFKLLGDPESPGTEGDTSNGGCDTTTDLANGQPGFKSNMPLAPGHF

| SMILES | Selectivity [1] | Ki [2] | Selectivity [3] | Ki [4] | Efficacy [5] | pD2 [6] | Ki [7] | Ratio (Canis familiaris [8]) | ED delta20 (Canis familiaris [9]) | Efficacy [10] |
| --- | --- | --- | --- | --- | --- | --- | --- | --- | --- | --- |
| CCS(=O)(=O)Nc1cccc2c1SCCC2c1c[nH]cn1 (stereo not given) | 10 | > 10 µM | 10 | > 10 µM |  |  |  |  |  |  |
| CS(=O)(=O)Nc1ccc(O)c2c1CCCC2c1c[nH]cn1 (stereo not given) | > 14 | > 10 µM | > 14 | > 10 µM | 34% | 4.61 |  |  |  |  |
| CCS(=O)(=O)Nc1cccc2c1CCCC2(O)c1c[nH]cn1 (stereo not given) | 1 | > 10 µM | 1 | > 10 µM |  |  | > 10000 nM |  |  |  |
| Cn1cncc1C1CCCc2c(NS(C)(=O)=O)cccc21 (stereo not given) |  | > 10 µM |  | > 10 µM |  |  | > 10000 nM |  |  |  |
| CCS(=O)(=O)Nc1cccc(NC2=NCCN2)c1 | > 3 | 0.355 µM | < 0.04 | > 10 µM |  |  | 2950 nM |  |  |  |
| CCS(=O)(=O)Nc1cccc(S(=O)(=O)c2c[nH]cn2)c1 |  | > 10 µM |  | > 10 µM |  |  | > 10000 nM |  |  |  |
| CCS(=O)(=O)Nc1cccc2c1CCCC2c1c[nH]c(C)n1 (stereo not given) | > 10 | > 10 µM | > 10 | > 10 µM |  |  |  |  |  |  |
| CC(c1cccc(NS(C)(=O)=O)c1)c1c[nH]cn1 (stereo not given) | 10 |  | 1 | > 10 µM | 92% | 5.38 |  | 3.4 | 234 nM/kg |  |
| CCCS(=O)(=O)Nc1cccc2c1CCCC2c1c[nH]cn1 (stereo not given) | > 6 | > 10 µM | > 6 | > 10 µM |  |  | 1700 nM |  |  |  |
| CCS(=O)(=O)Nc1cc(C2CCCCC2)cc2c1CCCC2c1c[nH]cn1 (stereo not given) | 3 |  | 2 |  |  |  |  |  |  |  |
| CCS(=O)(=O)Nc1cccc(Sc2c[nH]cn2)c1 |  | > 10 µM |  | > 10 µM |  |  | > 10000 nM |  |  |  |
| CCS(=O)(=O)Nc1cccc(Cc2c[nH]cn2)c1C | 60 | 1 µM | 8 | 8.13 µM | 69% |  | 129 nM | 5.6 | 202 nM/kg |  |
| CCS(=O)(=O)Nc1cccc(CC2CN=CN2)c1 (stereo not given) |  | 6.46 µM |  | 10 µM |  |  | > 10000 nM |  |  |  |
| CS(=O)(=O)Nc1ccc(F)c2c1CCCC2c1c[nH]cn1 (stereo not given) | > 32 |  | 10 | > 10 µM | 64% | 5.31 |  | 1 | 632 nM/kg |  |
| CC(C)S(=O)(=O)Nc1cccc2c1CCCC2c1c[nH]cn1 (stereo not given) | > 9 | 2.04 µM | 2 | > 10 µM | 74% | 5.17 | 1150 nM |  |  |  |
| CS(=O)(=O)Nc1ccc(Cl)c2c1CCCC2c1c[nH]cn1 (stereo not given) | > 20 |  | 6 | > 10 µM | 41% | 4.35 |  |  |  |  |
| Cc1ccc(NS(C)(=O)=O)c2c1C(c1c[nH]cn1)CCC2 (stereo not given) | > 26 |  | 7 | > 10 µM | 35% | 4.4 |  |  |  |  |
| CCS(=O)(=O)Nc1cc(F)cc2c1CCCC2c1c[nH]cn1 (stereo not given) | > 121 | 3.63 µM | 44 | > 10 µM |  |  | 83.2 nM |  |  |  |
| CCS(=O)(=O)Nc1cccc(-c2c[nH]cn2)c1 |  | > 10 µM |  | > 10 µM |  |  | > 10000 nM |  |  |  |
| CCS(=O)(=O)Nc1cccc2c1COC2c1c[nH]cn1 (stereo not given) | 10 | > 10 µM | 10 | > 10 µM |  |  |  |  |  |  |
| CS(=O)(=O)Nc1cccc2c1CCCCC2c1c[nH]cn1 (stereo not given) | > 7 |  | 2 |  | 17% | 4.72 |  |  |  |  |
| O=S(=O)(Nc1cccc2c1CCCC2c1c[nH]cn1)C1CC1 (stereo not given) | > 19 | 2.69 µM | 5 | > 10 µM | 51% | 5.25 | 537 nM |  |  |  |
| CS(=O)(=O)Nc1cccc2c1CCC[C@H]2c1c[nH]cn1 |  |  |  |  | 84% |  |  |  | 48.7 nM/kg | 29% |
| CCS(=O)(=O)Nc1cccc2c1CCCC2CNC (stereo not given) | > 7 | > 10 µM | > 7 | > 10 µM |  |  | 1380 nM |  |  |  |
| CCS(=O)(=O)Nc1cccc(CC2CCCN2)c1 (stereo not given) | > 10 | 0.501 µM | 1 | > 10 µM | 17% | 4.44 | 708 nM |  |  |  |
